Measurements from ChEMBL document CHEMBL4052702 (Bioorg Med Chem Lett, 2017).
Calls of active or inactive are those of the source. The calls are words filed in the database; no cut-off is given here.

Tests used:
[1] = target: T1, Protein deacetylase HDAC6 (Homo sapiens) (UniProt Q9UBN7); assay: Inhibition of HDAC6 in human U937 cells assessed as increase in acetylated-alpha-tubulin level incubated for 18 hrs by Western blot method; assay type: cell-based
T1 sequence (whole entry): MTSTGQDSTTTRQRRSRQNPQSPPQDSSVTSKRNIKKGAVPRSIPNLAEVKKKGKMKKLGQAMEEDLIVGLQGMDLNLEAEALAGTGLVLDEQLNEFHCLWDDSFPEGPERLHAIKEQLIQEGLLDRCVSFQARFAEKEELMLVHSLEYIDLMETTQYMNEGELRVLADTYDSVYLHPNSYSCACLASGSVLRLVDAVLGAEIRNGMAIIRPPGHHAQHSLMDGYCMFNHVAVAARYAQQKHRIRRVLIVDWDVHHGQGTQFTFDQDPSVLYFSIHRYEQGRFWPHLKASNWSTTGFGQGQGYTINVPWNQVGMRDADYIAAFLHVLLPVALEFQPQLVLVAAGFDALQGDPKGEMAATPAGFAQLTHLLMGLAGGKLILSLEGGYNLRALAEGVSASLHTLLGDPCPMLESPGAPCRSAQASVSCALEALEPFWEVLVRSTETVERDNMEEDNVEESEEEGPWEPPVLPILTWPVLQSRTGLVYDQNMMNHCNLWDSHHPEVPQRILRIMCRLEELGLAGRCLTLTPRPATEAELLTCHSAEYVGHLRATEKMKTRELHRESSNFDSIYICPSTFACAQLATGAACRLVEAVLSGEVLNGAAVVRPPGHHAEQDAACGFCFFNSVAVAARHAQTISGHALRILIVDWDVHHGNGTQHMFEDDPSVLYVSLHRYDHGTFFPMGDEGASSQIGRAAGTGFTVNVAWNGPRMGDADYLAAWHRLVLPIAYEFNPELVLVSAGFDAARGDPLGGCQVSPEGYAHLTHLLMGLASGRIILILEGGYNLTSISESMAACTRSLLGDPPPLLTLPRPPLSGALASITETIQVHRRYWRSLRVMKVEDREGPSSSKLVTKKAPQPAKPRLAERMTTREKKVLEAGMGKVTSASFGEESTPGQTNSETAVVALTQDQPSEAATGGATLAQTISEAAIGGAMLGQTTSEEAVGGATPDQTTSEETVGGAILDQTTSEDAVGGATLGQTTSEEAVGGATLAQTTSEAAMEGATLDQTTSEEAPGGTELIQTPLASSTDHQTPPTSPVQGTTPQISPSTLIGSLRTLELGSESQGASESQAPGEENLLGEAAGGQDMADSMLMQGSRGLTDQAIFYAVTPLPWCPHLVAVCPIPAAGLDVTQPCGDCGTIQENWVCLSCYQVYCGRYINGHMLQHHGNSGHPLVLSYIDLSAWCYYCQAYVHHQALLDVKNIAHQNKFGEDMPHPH
Outline: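 U937 cells were treated with inhibitor at 10–40 µM, with 1% DMSO as vehicle control. Cells were then lysed, run on SDS-PAGE, transferred to PVDF and western-blotted for acetyl-Lys40 α-tubulin, with acetyl-Lys9 histone H3 as the class I marker. GAPDH was probed as a loading control, and trials were repeated.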

[2] = target: T2, Histone deacetylase 2 (Homo sapiens, UniProt Q92769); assay: Inhibition of HDAC2 in human U937 cells assessed as increase in acetylated-histone H3 level at 10 to 40 uM incubated for 18 hrs by Western blot method; assay type: cell-based
Outline: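 U937 cells were treated with 10–40 µM compound, with a 1% DMSO vehicle control. Cells were then lysed and the lysates run on SDS-PAGE and transferred to PVDF. Blots were probed for histone H3 acetyl-Lys9, which reports class I HDAC (1, 2, 3) inhibition, with GAPDH as the loading control. Repeat trials were run.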

[3] = species: Homo sapiens; assay: Inhibition of HDAC in human HeLa-S3 cells lysates assessed as remaining enzyme activity at 1.2 x 10^-5 M pre-incubated for 15 mins before HDAC-Glo I/II substrate addition and measured after 30 mins post substrate addition; assay type: cell-free
[4] = species: Homo sapiens; assay: Inhibition of HDAC in human HeLa-S3 cells lysates assessed as remaining enzyme activity at 6 x 10^-6 M pre-incubated for 15 mins before HDAC-Glo I/II substrate addition and measured after 30 mins post substrate addition; assay type: cell-free
[5] = species: Homo sapiens; assay: Inhibition of HDAC in human HeLa-S3 cells lysates assessed as remaining enzyme activity at 3 x 10^-6 M pre-incubated for 15 mins before HDAC-Glo I/II substrate addition and measured after 30 mins post substrate addition; assay type: cell-free
[6] = species: Homo sapiens; assay: Inhibition of HDAC in human HeLa-S3 cells lysates assessed as remaining enzyme activity at 1.5 x 10^-6 M pre-incubated for 15 mins before HDAC-Glo I/II substrate addition and measured after 30 mins post substrate addition; assay type: cell-free
[7] = species: Homo sapiens; assay: Inhibition of HDAC in human HeLa-S3 cells lysates assessed as remaining enzyme activity at 7.5 x 10^-7 M pre-incubated for 15 mins before HDAC-Glo I/II substrate addition and measured after 30 mins post substrate addition; assay type: cell-free
[8] = target: Histone deacetylase 1 (Homo sapiens, UniProt Q13547); assay: Inhibition of HDAC1 (unknown origin) assessed as remaining enzyme activity at 0.25 uM by ELISA-based assay
Outline: (§1)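 Isoform screen by ELISA-based HDAC activity assay against HDAC1, HDAC2, HDAC3 and HDAC6. Each analog was tested at one final concentration: 0.025, 0.125, 0.25 or 1.25 µM. Read-out is percent deacetylase activity remaining, given as the mean with standard error of at least two independent trials.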

[9] = target: T3, Histone deacetylase 3 (Homo sapiens, UniProt O15379); assay: Inhibition of HDAC3 (unknown origin) assessed as remaining enzyme activity at 0.25 uM by ELISA-based assay; outline: as §1
[10] = target: T1, Protein deacetylase HDAC6 (Homo sapiens); assay: Inhibition of HDAC6 (unknown origin) assessed as remaining enzyme activity at 0.25 uM by ELISA-based assay
Outline: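 Single-concentration isoform screen using an ELISA-based HDAC activity assay, run in parallel against HDAC1, HDAC2, HDAC3 and HDAC6. Read-out is percent deacetylase activity remaining, given as the mean of at least two independent trials with standard error.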

[11] = target: T2, Histone deacetylase 2; assay: Inhibition of HDAC2 (unknown origin) assessed as remaining enzyme activity at 5 x 10^-7 M by ELISA-based assay
[12] = target: T3, Histone deacetylase 3; assay: Inhibition of HDAC3 (unknown origin) assessed as remaining enzyme activity at 5 x 10^-7 M by ELISA-based assay

T2 sequence (Q92769 whole entry): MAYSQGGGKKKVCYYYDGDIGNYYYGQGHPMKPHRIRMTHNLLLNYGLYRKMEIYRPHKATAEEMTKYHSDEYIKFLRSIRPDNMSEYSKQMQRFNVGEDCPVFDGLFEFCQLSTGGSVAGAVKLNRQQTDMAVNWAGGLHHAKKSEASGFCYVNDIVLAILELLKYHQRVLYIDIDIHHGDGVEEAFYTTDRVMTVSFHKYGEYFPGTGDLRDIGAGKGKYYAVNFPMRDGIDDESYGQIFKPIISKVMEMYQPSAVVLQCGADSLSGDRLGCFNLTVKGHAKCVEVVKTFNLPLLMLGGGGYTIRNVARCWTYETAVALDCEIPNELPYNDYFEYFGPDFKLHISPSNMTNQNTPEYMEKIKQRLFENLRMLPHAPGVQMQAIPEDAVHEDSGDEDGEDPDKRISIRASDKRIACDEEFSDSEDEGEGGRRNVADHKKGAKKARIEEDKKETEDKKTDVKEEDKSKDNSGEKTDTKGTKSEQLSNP
T3 sequence (O15379 whole entry): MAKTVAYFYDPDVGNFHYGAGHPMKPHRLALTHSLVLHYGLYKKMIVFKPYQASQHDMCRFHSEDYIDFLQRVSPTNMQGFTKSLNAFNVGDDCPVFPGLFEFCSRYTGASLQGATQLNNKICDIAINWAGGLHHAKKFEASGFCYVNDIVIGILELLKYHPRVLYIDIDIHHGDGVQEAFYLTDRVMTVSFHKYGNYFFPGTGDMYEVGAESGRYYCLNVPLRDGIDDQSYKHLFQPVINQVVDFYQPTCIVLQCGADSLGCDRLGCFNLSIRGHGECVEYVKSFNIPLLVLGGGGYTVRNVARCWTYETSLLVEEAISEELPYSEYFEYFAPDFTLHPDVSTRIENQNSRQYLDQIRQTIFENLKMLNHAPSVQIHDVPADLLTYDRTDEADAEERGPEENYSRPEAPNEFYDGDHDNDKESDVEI
Sequence of Histone deacetylase 1 (Q13547 whole entry, canonical isoform): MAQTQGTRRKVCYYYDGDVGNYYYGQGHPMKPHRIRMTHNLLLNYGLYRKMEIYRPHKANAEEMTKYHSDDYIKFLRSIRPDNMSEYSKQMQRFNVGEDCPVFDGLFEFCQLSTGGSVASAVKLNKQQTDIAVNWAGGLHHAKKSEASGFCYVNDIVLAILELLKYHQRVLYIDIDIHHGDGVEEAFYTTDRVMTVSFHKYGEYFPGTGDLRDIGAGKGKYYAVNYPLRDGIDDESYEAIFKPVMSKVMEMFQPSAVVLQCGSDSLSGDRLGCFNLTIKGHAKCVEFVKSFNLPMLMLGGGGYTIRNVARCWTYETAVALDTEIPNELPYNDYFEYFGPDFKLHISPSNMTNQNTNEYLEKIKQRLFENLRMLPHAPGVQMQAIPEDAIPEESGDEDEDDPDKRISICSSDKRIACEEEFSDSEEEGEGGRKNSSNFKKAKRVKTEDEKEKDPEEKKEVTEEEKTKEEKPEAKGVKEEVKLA

SMILES	inhibition [1]	inhibition [2]	Activity [3]	Activity [4]	Activity [5]	Activity [6]	Activity [7]	Activity [8]	Activity [9]	Activity [10]	Activity [11]	Activity [12]
O=C(CCCC(CCC(=O)Nc1ccccc1)Cc1ccccc1)NO (configuration not stated)	Dose-dependent effect	Active										
CCCCC(CCCC(=O)NO)CCC(=O)Nc1ccccc1 (configuration not stated)			23%	42%	66%	88%	101%	81 to 84%	74 to 92%	35%	73%	83%
